Data from ChEMBL document CHEMBL1140861, “Short antisense oligonucleotides with novel 2'-4' conformationaly restricted nucleoside analogues show improved potency without increased toxicity in animals” (J Med Chem, 2009).
The source made the active and inactive calls. The rule behind the calls is not given here.

Columns and labels:
Mus musculus [1] = test: Hepatotoxicity in BALB/c mouse assessed as increase in liver ALT level at 0.7 mg/kg, ip administered twice a week for 3 weeks measured after 72 hrs of last dose; format: toxicity, organism-based; set-up: dose 0.7 mg/kg, route intraperitoneal; conditions: in vivo
How it was run: (§1)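 Male Balb/c mice, 6 weeks old, dosed ip twice weekly for 3 weeks at 0.5, 1.5, 4.7 and 15 mg/kg (two ASOs) or 0.7, 2.3, 7.2 and 23 mg/kg (MOE control); sacrificed 72 h after last dose; ALT, liver PTEN mRNA, liver and spleen weights and body weight gain assessed; ED50 derived; errors as sd.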

Mus musculus [2] = test: Hepatotoxicity in BALB/c mouse assessed as increase in liver ALT level at 23 mg/kg, ip administered twice a week for 3 weeks measured after 72 hrs of last dose; format: toxicity, organism-based; set-up: dose 23 mg/kg, route intraperitoneal; conditions: in vivo; how it was run: as §1
Mus musculus [3] = test: Toxicity in BALB/c mouse assessed as reduction in body weight at 15 mg/kg, ip administered twice a week for 3 weeks measured after 72 hrs of last dose; format: organism-based; set-up: dose 15 mg/kg, route intraperitoneal; conditions: in vivo; how it was run: as §1
Mus musculus [4] = test: Reduction of PTEN level in ip dosed BALB/c mouse liver at 37 mg/kg by Western blot analysis; format: functional, organism-based; set-up: dose 37 mg/kg
Mus musculus [5] = species on record: Mus musculus; test: Binding affinity to mouse PTEN mRNA assessed as melting temperature
How it was run: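 Tm of ASO–RNA duplex, i.e. melting temperature of the ASO hybridised to its complementary RNA.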

Mus musculus [6] = test: Hepatotoxicity in BALB/c mouse assessed as increase in liver ALT level at 1.5 mg/kg, ip administered twice a week for 3 weeks measured after 72 hrs of last dose; format: toxicity, organism-based; set-up: dose 1.5 mg/kg, route intraperitoneal; conditions: in vivo; how it was run: as §1
Mus musculus [7] = test: Toxicity in BALB/c mouse assessed as reduction in body weight at 0.5 mg/kg, ip administered twice a week for 3 weeks measured after 72 hrs of last dose; format: organism-based; set-up: dose 0.5 mg/kg, route intraperitoneal; conditions: in vivo; how it was run: as §1
Mus musculus [8] = test: Toxicity in BALB/c mouse assessed as reduction in body weight at 4.7 mg/kg, ip administered twice a week for 3 weeks measured after 72 hrs of last dose; format: organism-based; set-up: dose 4.7 mg/kg, route intraperitoneal; conditions: in vivo; how it was run: as §1
Mus musculus [9] = test: Hepatotoxicity in BALB/c mouse assessed as increase in liver ALT level at 2.3 mg/kg, ip administered twice a week for 3 weeks measured after 72 hrs of last dose; format: toxicity, organism-based; set-up: dose 2.3 mg/kg, route intraperitoneal; conditions: in vivo; how it was run: as §1
Mus musculus [10] = test: Reduction of PTEN mRNA level in BALB/c mouse liver at 60 mg/kg, ip after 72 hrs; format: functional, organism-based; set-up: dose 60 mg/kg
Mus musculus [11] = test: Toxicity in BALB/c mouse assessed as reduction in body weight at 1.5 mg/kg, ip administered twice a week for 3 weeks measured after 72 hrs of last dose; format: organism-based; set-up: dose 1.5 mg/kg, route intraperitoneal; conditions: in vivo; how it was run: as §1
Mus musculus [12] = test: Hepatotoxicity in BALB/c mouse assessed as increase in liver ALT level at 0.5 mg/kg, ip administered twice a week for 3 weeks measured after 72 hrs of last dose; format: toxicity, organism-based; set-up: dose 0.5 mg/kg, route intraperitoneal; conditions: in vivo; how it was run: as §1
Mus musculus [13] = test: Hepatotoxicity in BALB/c mouse assessed as increase in liver ALT level at 7.2 mg/kg, ip administered twice a week for 3 weeks measured after 72 hrs of last dose; format: toxicity, organism-based; set-up: dose 7.2 mg/kg, route intraperitoneal; conditions: in vivo; how it was run: as §1
Mus musculus [14] = test: Hepatotoxicity in BALB/c mouse assessed as increase in liver ALT level at 4.7 mg/kg, ip administered twice a week for 3 weeks measured after 72 hrs of last dose; format: toxicity, organism-based; set-up: dose 4.7 mg/kg, route intraperitoneal; conditions: in vivo; how it was run: as §1
Mus musculus [15] = test: Reduction of PTEN mRNA level in BALB/c mouse liver at 37 mg/kg, ip after 72 hrs; format: functional, organism-based; set-up: dose 37 mg/kg
Mus musculus [16] = test: Hepatotoxicity in BALB/c mouse assessed as increase in liver ALT level at 15 mg/kg, ip administered twice a week for 3 weeks measured after 72 hrs of last dose; format: toxicity, organism-based; set-up: dose 15 mg/kg, route intraperitoneal; conditions: in vivo; how it was run: as §1
Mus musculus [17] = test: Reduction of PTEN mRNA level in ip dosed BALB/c mouse liver administered twice a week for 3 weeks measured after 72 hrs of last dose; format: functional; how it was run: as §1
bEND = test: Reduction in mouse PTEN mRNA level expressed in mouse bEND cells; format: functional, cell-based
How it was run: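 bEND mouse brain endothelial cells transfected with ASO using lipofectin; PTEN mRNA reduction measured over a dose range; IC50 taken from dose-response curves.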

Mus musculus [18] = test: Hepatotoxicity in BALB/c mouse assessed as increase in liver ALT level at 60 mg/kg, ip after 72 hrs; format: toxicity, organism-based; set-up: dose 60 mg/kg, route intraperitoneal; conditions: in vivo
Mus musculus [19] = test: Reduction of PTEN mRNA level in ip dosed BALB/c mouse liver after 72 hrs; format: functional

For `COCCO[C@@H]1[C@H](O)[C@@H](COP(O)(=S)O[C@H]2[C@@H](OCCOC)[C@H](n3cc(C)c(=O)[nH]c3=O)O[C@@H]2COP(O)(=S)O[C@H]2[C@@H](OCCOC)[C@H](n3cnc4c(=O)[nH]c(N)nc43)O[C@@H]2COP(O)(=S)O[C@H]2[C@@H](OCCOC)[C@H](n3cc(C)c(N)nc3=O)O[C@@H]2COP(O)(=S)O[C@H]2[C@@H](OCCOC)[C@H](n3cc(C)c(=O)[nH]c3=O)O[C@@H]2COP(O)(=S)O[C@H]2[C@@H](O)[C@H](n3cnc4c(N)ncnc43)O[C@@H]2COP(O)(=S)O[C@H]2[C@@H](O)[C@H](n3cnc4c(=O)[nH]c(N)nc43)O[C@@H]2COP(O)(=S)O[C@H]2[C@@H](O)[C@H](n3cc(C)c(N)nc3=O)O[C@@H]2COP(O)(=S)O[C@H]2[C@@H](O)[C@H](n3cc(C)c(N)nc3=O)O[C@@H]2COP(O)(=S)O[C@H]2C[C@H](n3cc(C)c(=O)[nH]c3=O)O[C@@H]2COP(O)(=S)O[C@H]2[C@@H](O)[C@H](n3cc(C)c(N)nc3=O)O[C@@H]2COP(O)(=S)O[C@H]2C[C@H](n3cc(C)c(=O)[nH]c3=O)O[C@@H]2COP(O)(=S)O[C@H]2[C@@H](O)[C@H](n3cnc4c(=O)[nH]c(N)nc43)O[C@@H]2COP(O)(=S)O[C@H]2[C@@H](O)[C@H](n3cnc4c(=O)[nH]c(N)nc43)O[C@@H]2COP(O)(=S)O[C@H]2[C@@H](O)[C@H](n3cnc4c(N)ncnc43)O[C@@H]2COP(O)(=S)O[C@H]2[C@@H](OCCOC)[C@H](n3cc(C)c(=O)[nH]c3=O)O[C@@H]2COP(O)(=S)O[C@H]2[C@@H](OCCOC)[C@H](n3cc(C)c(=O)[nH]c3=O)O[C@@H]2COP(O)(=S)O[C@H]2[C@@H](OCCOC)[C@H](n3cc(C)c(=O)[nH]c3=O)O[C@@H]2COP(O)(=S)O[C@H]2[C@@H](OCCOC)[C@H](n3cnc4c(=O)[nH]c(N)nc43)O[C@@H]2COP(O)(=S)O[C@H]2[C@@H](OCCOC)[C@H](n3cnc4c(N)ncnc43)O[C@@H]2CO)O[C@H]1n1cc(C)c(N)nc1=O` (stereo not given in full), the Activity (Mus musculus [1]) was “Non-toxic”, the Activity (Mus musculus [2]) was “Non-toxic” and the Activity (Mus musculus [3]) was “Non-toxic”. The Activity (Mus musculus [4]) was “Active”, the Tm (Mus musculus [5]) was 67.9 °C and the Activity (Mus musculus [6]) was “Non-toxic”. The Activity (Mus musculus [7]) was “Non-toxic”, the Activity (Mus musculus [8]) was “Non-toxic” and the Activity (Mus musculus [9]) was “Non-toxic”. For the same compound, the Activity (Mus musculus [10]) was “Active”, the Activity (Mus musculus [11]) was “Non-toxic” and the Activity (Mus musculus [12]) was “Non-toxic”. For the same compound, the Activity (Mus musculus [13]) was “Non-toxic”, the Activity (Mus musculus [14]) was “Non-toxic” and the Activity (Mus musculus [15]) was “Active”. For the same compound, the Activity (Mus musculus [16]) was “Non-toxic”, the ED50 (Mus musculus [17]) was 9.5 mg/kg and the IC50 (bEND) was 6.2 nM. The Activity (Mus musculus [18]) was “Non-toxic” and the ED50 (Mus musculus [19]) was 36 mg/kg.
